Measurements published in ChEMBL document CHEMBL1156769, “9-Arylpurines as a novel class of enterovirus inhibitors” (J Med Chem, 2010).

Experiments:
[1] = Cytotoxicity against african green monkey Vero cells after 3 days by MTS assay; type: cell-based; details: chlorocebus sabaeus
Method in brief: (§1)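 Uninfected cultures in the antiviral-assay setup were exposed to serial compound dilutions for three days at 37 °C. Viability was read by the MTS method. CC50, the concentration inhibiting cell proliferation by 50%, was obtained by linear interpolation; mean ± SD of at least three independent experiments.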

Coxsackievirus B3 = experiment: Antiviral activity against Coxsackievirus B3 infected in african green monkey Vero cells assessed as reduction of virus-induced cytopathic effect after 3 days by MTS assay; type: functional, organism-based; details: Enterovirus B, 72 h
Method in brief: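 CPE-reduction assay in confluent Vero cells. Serial compound dilutions and 100 CCID50 of CVB3 were added, then incubated 3 days at 37 °C until complete CPE in the virus control. Optical density after MTS/PMS was read at 498 nm relative to uninfected untreated cells. EC50 was interpolated linearly; mean ± SD of at least three independent experiments.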

[2] = Cytotoxicity against human MRC5 cells after 3 days by MTS assay; type: cell-based; method in brief: as §1
[3] = Cytotoxicity against human HeLa cells after 3 days by MTS assay; type: cell-based; method in brief: as §1
[4] = Cytotoxicity against african green monkey Vero cells after 3 days by Cell titer glo luminescent assay; type: cell-based; details: chlorocebus sabaeus
Method in brief: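 Uninfected Vero cells were incubated with serial compound dilutions for three days at 37 °C, using the same setup as the antiviral assay. Survival was measured with the CellTiter-Glo luminescent viability assay. CC50 (50% inhibition of proliferation) was determined by linear interpolation; mean ± SD of at least three independent experiments.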

rhinovirus B14 = experiment: Antiviral activity against Rhinovirus 14 infected in human HeLa-R cells assessed as reduction of virus induced cytopathic effect after 3 days by MTS assay; type: functional, organism-based; details: Rhinovirus B, 72 h
Method in brief: (§2)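 Rhinoviruses were cultured in HeLa R cells at 35 °C. Confluent cells received serial compound dilutions and 100 CCID50 of virus until complete CPE developed in the virus control. Survival was quantified by MTS/PMS at 498 nm versus uninfected compound-free cells. EC50 was calculated by linear interpolation; mean ± SD of at least three independent experiments.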

[5] = Antiviral activity against Echovirus 9 Hill assessed as reduction of virus-induced cytopathic effect after 3 days by MTS assay; type: functional, Echovirus 9 (strain Hill)
Method in brief: (§3)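 Confluent MRC-5 monolayers received serial compound dilutions plus 100 CCID50 of virus and were incubated 3 days at 37 °C, until full CPE appeared in the untreated virus control. Viability was read by MTS/PMS at 498 nm and compared with uninfected, compound-free cells. EC50 (50% CPE inhibition) was obtained by linear interpolation; mean ± SD of at least three independent experiments.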

[6] = Antiviral activity against Coxsackie virus A21 Coe infected in human MRC5 cells assessed as reduction of virus induced cytopathic effect after 3 days by MTS assay; type: functional, cell-based, Human coxsackievirus A21 (strain Coe); details: Enterovirus C, MRC5, 72 h
Method in brief: (§4)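 Confluent MRC-5 monolayers were cultured at 37 °C and given serial compound dilutions plus 100 CCID₅₀ virus. EC₅₀ (50% CPE inhibition) was found by linear interpolation. Values are the mean ± SD of at least three independent experiments.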

Poliovirus 1 = experiment: Antiviral activity against Poliovirus1 sabin infected in Vero cells assessed as reduction of virus induced cytopathic effect after 3 days by MTS assay; type: functional, cell-based; details: Enterovirus C, 72 h
Method in brief: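 Vero cells were grown to confluence at 37 °C and then given serial compound dilutions together with 100 CCID₅₀ virus. After 3 days, once virus controls reached full CPE, cell viability was measured by MTS/PMS as absorbance at 498 nm, relative to uninfected untreated wells. EC₅₀ was interpolated linearly as the concentration giving 50% CPE inhibition. Results are the mean ± SD of three or more independent experiments.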

[7] = Antiviral activity against Echovirus 11 Gregory assessed as reduction of virus-induced cytopathic effect after 3 days by MTS assay; type: functional, Echovirus 11 (strain Gregory); method in brief: as §3
rhinovirus A2 = experiment: Antiviral activity against Rhinovirus 2 infected in human HeLa-R cells assessed as reduction of virus induced cytopathic effect after 3 days by MTS assay; type: functional, organism-based; details: Rhinovirus A, 72 h; method in brief: as §2
Coxsackievirus A24 = experiment: Antiviral activity against Coxsackie virus A24 infected in human MRC5 cells assessed as reduction of virus induced cytopathic effect after 3 days by MTS assay; type: functional, organism-based; details: Enterovirus C, MRC5, 72 h; method in brief: as §4
[8] = Antiviral activity against Coxsackievirus A16 G10 infected in human MRC5 cells assessed as reduction of virus induced cytopathic effect after 3 days by MTS assay; type: functional, cell-based, Human coxsackievirus A16 (strain G-10); details: Enterovirus A, MRC5, 72 h; method in brief: as §3
[9] = Antiviral activity against Enterovirus 71 BrCr infected in human RD cells assessed as reduction of virus induced cytopathic effect after 3 days by MTS assay; type: functional, cell-based, Human enterovirus 71 (strain BRCR); details: Enterovirus A, 72 h
Method in brief: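 Virus was cultured in RD cells at 37 °C. Confluent cells were given serial compound dilutions with 100 CCID50 of virus for 3 days, until complete CPE in untreated infected controls. Cell viability was measured by MTS/PMS absorbance at 498 nm. EC50 was derived by linear interpolation; mean ± SD of at least three independent experiments.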

| SMILES | CC50 at 72 h [1] [µM] | EC50 (Coxsackievirus B3) [µM] | EC90 (Coxsackievirus B3) [µM] | other results |
| --- | --- | --- | --- | --- |
| CC(C)COc1ccc(-n2cnc3c(Cl)ncnc32)cc1 | > 100 | > 100 | – | – |
| OCc1cccc(-n2cnc3c(Cl)ncnc32)c1 | > 100 | 14.2 | 30 | CC50 at 72 h [2]: 229 µM; CC50 at 72 h [3]: 175 µM; CC50 at 72 h [4]: 200 µM |
| OCc1cccc(-n2cnc3c(O)ncnc32)c1 | > 100 | > 100 | – | – |
| CC(=O)c1cccc(-n2cnc3c(Cl)nc(C)nc32)c1 | > 100 | 8.7 | 14 | – |
| O=C(c1ccccc1)c1ccc(-n2cnc3c(Cl)ncnc32)cc1 | > 100 | 67 | 85 | – |
| COc1cccc(Cn2cnc3ncnc(Cl)c32)c1 | > 100 | 75 | > 100 | – |
| CC(=O)c1cccc(-n2c(C)nc3c(Cl)nc(C)nc32)c1 | > 100 | 11 | 15 | – |
| CC(=O)c1ccc(-n2cnc3c(Cl)ncnc32)cc1 | > 100 | 35.3 | 51 | – |
| CC(C)COc1cccc(-n2cnc3c(Cl)ncnc32)c1 | > 100 | 29 | > 100 | – |
| OCc1ccc(-n2cnc3c(Cl)ncnc32)cc1 | > 100 | 11 | 20 | – |
| CC(=O)c1cccc(-n2c(C)nc3c(Cl)ncnc32)c1 | > 100 | 12.2 | 22 | – |
| Clc1ncnc2c1ncn2-c1ccc2c(c1)OCO2 | > 100 | > 100 | – | – |
| CC(=O)c1cccc(-n2c(=O)[nH]c3c(Cl)nc(C)nc32)c1 | > 100 | 6.7 | 10 | CC50 at 72 h [2]: > 250 µM; CC50 at 72 h [3]: > 250 µM; CC50 at 72 h [4]: > 250 µM |
| CC(=O)c1cc(-n2cnc3c(Cl)ncnc32)ccc1F | > 100 | 9.3 | 15 | – |
| Cc1nc(Cl)c2[nH]c(=O)n(-c3cccc(C(C)(C)O)c3)c2n1 | > 100 | 22 | 29 | – |
| CC(=O)c1cccc(-n2cnc3c(Cl)ncnc32)c1 | > 100 | 7.3 | 9.1 | EC50 (rhinovirus B14): > 100 µM; EC50 [5]: 3.3 µM; CC50 at 72 h [2]: 238 µM; EC50 [6]: 4.5 µM; EC50 (Poliovirus 1): > 100 µM; EC50 [7]: > 100 µM; EC50 (rhinovirus A2): > 100 µM; EC50 (Coxsackievirus A24): 2.7 µM; CC50 at 72 h [3]: 144 µM; EC50 [8]: 2.7 µM; EC50 [9]: > 100 µM; CC50 at 72 h [4]: > 250 µM |
| COC(=O)c1cccc(-n2cnc3c(Cl)ncnc32)c1 | > 100 | 11.1 | 22 | – |
| OCc1cccc(-n2cnc3cncnc32)c1 | > 100 | > 100 | – | – |

| SMILES | CC50 at 72 h [1] [µM] | EC50 (Coxsackievirus B3) [µM] | EC90 (Coxsackievirus B3) [µM] | other results |
| --- | --- | --- | --- | --- |
| CC(C)S(=O)(=O)n1c(N)nc2ccc(/C(=N/O)c3ccccc3)cc21 [ENVIROXIME] | > 100 | 0.7 | – | – |
| CC(=O)c1cccc(-n2c(=O)[nH]c3c(Cl)ncnc32)c1 | > 100 | 9.3 | 18 | – |
| CC(=O)c1cccc(-n2nnc3c(Cl)ncnc32)c1 | 44 | > 44 | – | – |
| CC(=O)c1cccc(Nc2ncnc(Cl)c2N)c1 | > 100 | > 100 | – | – |
| CC(=O)c1cccc(Nc2nc(C)nc(Cl)c2N)c1 | > 100 | > 100 | – | – |
| COc1cccc(-n2cnc3c(Cl)ncnc32)c1 | > 100 | 12 | 22 | – |
| Nc1nc(Cl)c2ncn(-c3cccc(CO)c3)c2n1 | > 100 | 17 | 25 | – |
| Fc1cccc(F)c1[C@@H]1SCc2nc3cc(C(F)(F)F)ccc3n21 | > 100 | 1.2 | – | – |
| OCc1cccc(-n2cnc3c(Br)ncnc32)c1 | > 100 | 22 | 29 | – |
| COc1cccc(Cn2cnc3c(Cl)ncnc32)c1 | > 100 | 53 | 70 | – |
| OCc1cccc(-n2cnc3c(Cl)nc(Cl)nc32)c1 | 8.8 | > 8.8 | – | – |
| CC(=O)c1cccc(-n2nnc3c(Cl)nc(C)nc32)c1 | 44 | > 44 | – | – |
| CNc1ncnc2c1ncn2-c1cccc(CO)c1 | > 100 | > 100 | – | – |
| Cc1nc(Cl)c2ncn(-c3cccc(C(C)(C)O)c3)c2n1 | > 100 | 8 | 7.4 | CC50 at 72 h [2]: > 250 µM; CC50 at 72 h [3]: > 250 µM; CC50 at 72 h [4]: > 250 µM |
| Cc1ncnc2c1ncn2-c1cccc(CO)c1 | > 100 | > 100 | – | – |
| COc1ncnc2c1ncn2-c1cccc(CO)c1 | > 100 | > 100 | – | – |
| COc1ccc(C(C)=O)cc1-n1cnc2c(Cl)ncnc21 | > 100 | > 57 | – | – |
| COc1ccc(C(C)=O)cc1-n1cnc2c(Cl)nc(C)nc21 | > 100 | > 100 | – | – |
